Assay outcomes (PubChem)
An excerpt weighted towards active compounds, which were near 3.9% of everything screened.
GAA850 FXN act: increases GAA850 frataxin promoter reporter activity | HEK293 lucGAA850 FXN promoter luciferase reporter, 24 h; percent of 10 µM SAHA response | activation, % at 6 µM | 360,000 compounds, 0.56% hits | AID 540364;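 active means activation above the average of all compounds screened plus 3 SD, cutoff fixed separately per campaign, cut at about 7.5% in these data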;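 further: 0% = DMSO wells and 100% = 10 µM SAHA wells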
ABCB6 inh MLPCN: inhibitors of human ABC transporter ABCB6; AID 602162; K562-ABCB6 porphyrin accumulation, flow cytometry, 1 h; hits give low values; 360,000 compounds, 0.19% hits; fluorescence ratio to DMSO, % at 10 µM; Q9NP58;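 active means fluorescence ratio to DMSO below 75%, the collection mean minus 3 SD; inconclusive means too few cells collected in the well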;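 further: signal is porphyrin accumulated inside mitochondria; 100% equals median channel fluorescence of DMSO control wells; lower ratio means ABCB6 inhibition with less porphyrin fluorescence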
Target sequence (Q9NP58 whole entry, looked up): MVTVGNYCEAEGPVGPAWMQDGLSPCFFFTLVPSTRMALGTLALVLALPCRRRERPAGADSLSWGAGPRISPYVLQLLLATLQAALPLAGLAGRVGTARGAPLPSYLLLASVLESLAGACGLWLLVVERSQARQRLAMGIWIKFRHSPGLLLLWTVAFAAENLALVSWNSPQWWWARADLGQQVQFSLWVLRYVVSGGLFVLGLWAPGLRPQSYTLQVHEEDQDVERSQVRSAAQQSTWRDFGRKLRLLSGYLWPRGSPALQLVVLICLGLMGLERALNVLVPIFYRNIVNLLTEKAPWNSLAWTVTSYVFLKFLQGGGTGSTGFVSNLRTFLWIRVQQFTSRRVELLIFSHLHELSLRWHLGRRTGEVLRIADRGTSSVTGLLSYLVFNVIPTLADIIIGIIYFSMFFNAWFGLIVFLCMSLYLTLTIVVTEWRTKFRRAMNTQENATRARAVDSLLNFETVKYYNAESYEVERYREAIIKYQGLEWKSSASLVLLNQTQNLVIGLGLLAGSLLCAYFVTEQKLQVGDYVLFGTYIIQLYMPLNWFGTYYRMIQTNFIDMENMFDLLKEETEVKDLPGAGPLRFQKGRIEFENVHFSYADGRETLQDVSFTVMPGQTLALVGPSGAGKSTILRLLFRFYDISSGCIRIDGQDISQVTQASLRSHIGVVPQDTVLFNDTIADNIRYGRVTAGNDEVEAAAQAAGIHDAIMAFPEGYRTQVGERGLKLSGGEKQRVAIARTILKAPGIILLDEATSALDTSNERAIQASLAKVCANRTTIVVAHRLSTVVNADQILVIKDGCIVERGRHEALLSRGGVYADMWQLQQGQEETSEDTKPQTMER
SR-BI HDL uptake: blocks mouse SR-BI lipid uptake from DiI-HDL; Q61009; ldlA[mSR-BI] CHO cells, DiI-HDL uptake fluorescence, 3 h; inhibition, % at 12.5 µM; 320,000 compounds, 0.96% hits;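 active means mean replicate inhibition of at least 70% and a set share of replicates each scoring 70 or more; inconclusive means meets just one of the two criteria; inactive means fails both criteria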;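 further: 0% = median of neutral control wells and 100% = median of positive control wells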
SR-BI uptake up: activators of SR-BI mediated HDL lipid uptake; activation, % at 12.5 µM; 320,000 compounds, 0.096% hits; CHO ldlA[mSR-BI] cells, DiI-HDL uptake fluorescence, 3 h; 100 = double the neutral-control signal;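 active means mean replicate activation of at least 60% and every replicate at or above 60%; inconclusive means mean or all-replicate condition met, but not both; inactive means mean below 60% and not all replicates reaching 60%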;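 further: 0% = median plate neutral-control signal and 100% = twice that signal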
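Test system: SR-BI-overexpressing, LDLR-lacking CHO cells; Also added: labelled HDL, 10 µg/mL; Measured by: bottom-read cell fluorescence after medium removal, ex 550/em 595 nm; Timing: 3 h uptake period with compound, 37 °C; Buffer or medium: F12, 0.5% BSA, 25 mM HEPES; Doses: single compound concentration, delivered by pin transfer.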
HIF act: HIF pathway transcriptional activation; U2OS HRE-luciferase reporter, luminescence; normalized: DMSO 0%, desferrioxamine 100%; activation, % at 7.5 µM (by protocol); 300,000 compounds, 0.32% hits;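 active means mean activation of at least 10% of the iron chelator positive control signal, with at least half of replicates also reaching 10%; inconclusive means mean and replicate majority disagree about reaching 10%; inactive means mean and most replicates under 10%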
AHR activator: human AHR activation; AHR-responsive luciferase reporter cells, luminescence; activation, % at 5 µM; 320,000 compounds, 2.5% hits; AID 2796; in the data active means activation above about 47%;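 further: 0% = vehicle wells and 100% = reference agonist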
* marks the source's active call; other numbers are inactive results; ? = inconclusive; · = no result given.

SMILES | GAA850 FXN act | ABCB6 inh MLPCN | SR-BI HDL uptake | SR-BI uptake up | HIF act | AHR activator
CC(=O)Oc1ccc(C(=O)Nc2cccc(C(=O)c3ccc(C)c(C)c3)c2)cc1 | 0 | 86 | 84* | -84 | 0 | 0
O=C(Cc1cccc(NC(=O)C2CCCN(C(=O)C3CC3)C2)c1)Nc1ccc(C(=O)N2CCCCC2)cc1 (configuration not stated) | -1 | 103 | 75* | -75 | · | ·
Cc1cc(-c2ccncc2)n2ncc(-c3ccccc3)c2n1 | 6 | 96 | · | · | · | ·
CCOc1ccc(CCNC(=O)c2[nH]c(C)c(C(C)=O)c2C)cc1OCC | 0 | 107 | 10 | -10 | 0 | 19
COC(=O)COc1c(/C=C\c2nc(O)c([N+](=O)[O-])c(=O)[nH]2)cccc1OC | 0 | 98 | 75* | -75 | 0 | 0
O=C1CCCc2oc3c(cc(NS(=O)(=O)c4ccc5c6c(cccc46)C(=O)N5)c4ccccc43)c21 | 5 | 95 | · | · | 0 | 54*
Cc1cc2nc(-c3ccc(SCC(=O)NC(C)C)nc3)[nH]c2cc1C | · | · | · | · | 3 | 78*
CC(C)c1ccc(/C=C/C(=O)Nc2nncs2)cc1 | 7 | 93 | · | · | 0 | 36
Cc1cc(C)c2[nH]c3nc(SCC(=O)O)nnc3c2c1 | 2 | 98 | -1 | 1 | 1 | 50*
N#CCSCC(=O)Nc1ccc(Br)cc1 | 0 | 98 | 0 | 0 | 0 | 2
COc1cc2c(cc1OC)CN(C(=O)/C=C/c1cccs1)CC2 | -2 | 93 | 10 | -10 | 0 | 1
O=C(NCCCn1ccnc1)Nc1ccc2c(c1)OCO2 | 1 | 97 | -23 | 23 | 1 | 50*
Cc1nnc(NC(=O)c2oc3ccccc3c2C)s1 | 6 | 94 | 6 | -6 | 2 | 62*
Cc1cc(C)nc(N/N=C/C2=C(O)CC(c3ccccc3)CC2=O)n1 (configuration not stated) | · | · | · | · | 22* | 8
CC(C)n1c2ccccc2c2nc3ccccc3nc21 | 2 | 103 | 44 | -44 | 0 | 57*
Cc1ccc(C2OC3=C(C(=O)CC(C)(C)C3)C(N)=C2C#N)o1 (configuration not stated) | 0 | 96 | -18 | 18 | -1 | 1
COc1cccc(CN(C(=O)c2ccco2)C(C(=O)NC2CCCC2)c2cccnc2)c1 (configuration not stated) | 2 | 107 | -9 | 9 | 0 | 1
CCC(=O)n1nc(NCc2ccc(OC)c(OC)c2)nc1NCc1ccc(OC)c(OC)c1 | -3 | 89 | 27 | -27 | 227* | -2
CCOc1ccc(NC(=S)NCCN2CCN(Cc3ccccc3)CC2)cc1 | 0 | 96 | -14 | 14 | 0 | -2
CCn1cc(Br)c(C(=O)Nc2ccc(F)c(Cl)c2)n1 | 2 | 91 | 21 | -21 | 4 | 51*
Cc1cc2oc(=O)cc(CN3CCc4ccccc43)c2cc1Cl | 3 | 97 | 17 | -17 | -21 | 50*
CC1(C(=O)NS(=O)(=O)c2ccc(Cl)cc2)CCN1C(=O)Cc1cccc2ccccc12 (configuration not stated) | -2 | 103 | · | · | · | ·
CC(=O)Nc1nnc(-c2ccc3c(c2)CCCC3)o1 | 4 | 101 | 8 | -8 | 1 | 59*
Cc1cc(C)n(-c2ccc(C(=O)Nc3nc4ccccc4s3)cc2)n1 | -1 | 101 | 70* | -70 | 4 | -8
COc1ccccc1NC(=O)c1ccccc1Nc1ccccc1 | 1 | 99 | 38 | -38 | -19 | 1
SMILES | GAA850 FXN act | ABCB6 inh MLPCN | SR-BI HDL uptake | SR-BI uptake up | HIF act | AHR activator
COc1ccccc1OCC(=O)/C=C1/N(C)c2ccccc2C1(C)C | -4 | 143 | 41 | -41 | 0 | 16
CC(=O)Nc1c([N+](=O)[O-])cc(C)c(Cl)c1[N+](=O)[O-] | -1 | 84 | -15 | 15 | 13* | 5
COc1cc(/C=N\NC(=O)CNC(=O)C2COc3ccccc3O2)ccc1O (configuration not stated) | 2 | 98 | -7 | 7 | -1 | 6
COc1c2c(c(CCC(=O)O)c3c1C=CC(C)(C)O3)OC(C)(C)C=C2 | 1 | 103 | -4 | 4 | · | ·
O=C(NCC1CCCO1)Nc1ccc2c(c1)OCO2 (configuration not stated) | 2 | 99 | 3 | -3 | 1 | 36
CC(C)n1nc(Cc2cccc3ccccc23)c(C#N)c1N | 2 | 99 | 6 | -6 | 1 | 62*
Cc1ccc(C(=O)N/N=C\c2ccccc2[N+](=O)[O-])cn1 | 5 | 101 | 13 | -13 | 1 | ·
O=c1c2ccccc2ncn1Cc1ccc(Cl)cc1 | 1 | 98 | -36 | 36 | -1 | 3
CCSc1ccccc1C(=O)Nc1ccc([N+](=O)[O-])cc1OC | 1 | 102 | 84* | -84 | 0 | 15
Brc1ccc(-c2nc(-c3ccccn3)no2)o1 | -4 | 102 | -11 | 11 | -2 | 51*
COc1ccc(N(C)S(=O)(=O)c2cccc(C(=O)N3CCN(Cc4ccc5c(c4)OCO5)CC3)c2)cc1 | 0 | 92 | 57 | -57 | · | ·
COc1ccc(CN2CCNC(=O)C2CC(=O)NCc2csc(C(C)C)n2)c(OC)c1 (configuration not stated) | · | · | · | · | 0 | 47*
N#Cc1ccccc1Cn1c(=O)n(-c2ccc(CC(=O)NCc3ccco3)cc2)c(=O)c2sccc21 | 0 | 99 | 14 | -14 | 0 | -2
O=C(Cn1cnc2ccccc2c1=O)c1ccccc1 | 0 | 90 | 5 | -5 | 1 | 48*
COc1cccc(NC(=S)N(CCN(C)C)C(C)c2cccnc2)c1 (configuration not stated) | 2 | 90 | -21 | 21 | 3 | 1
O=C(c1cc(-c2ccccc2)nc2ccccc12)N1CCN(c2ccccn2)CC1 | 6 | 98 | 29 | -29 | 1 | 7
CCN(/C=N/c1sc2c(c1C#N)CCCCC2)CC | 4 | 90 | 40 | -40 | 2 | 57*
Cc1ccc(/C=N/NC(=O)c2cccs2)o1 | 2 | 91 | 15 | -15 | 2 | 78*
CCCCn1c(SCC(=O)c2ccc(OCC)cc2)nc2cc(S(N)(=O)=O)ccc21 | 2 | 97 | 43 | -43 | 0 | 48*
COc1ccc(N(CC(=O)Nc2ccc(F)cc2)S(=O)(=O)c2ccccc2[N+](=O)[O-])c(OC)c1 | -3 | 102 | 3 | -3 | 0 | 2
COc1ccc(C)cc1Nc1n[n+](-c2ccccc2)c(-c2ccc(N(C)C)cc2)s1 | -2 | 415 | 73* | -73 | 4 | 12
Cc1cccc(OCC(=O)Nc2ccc(N3CCCC3)cc2)c1C | -2 | 106 | 71* | -71 | 0 | 1
